STAT1 blocker – STAT1 signaling inhibition | 200,000 tested, 0.35% active | inhibition, % at 5.5 µM | NIH 3T3 STAT1-luciferase reporter, IFN-gamma, luminescence | AID 920;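 active = inhibition above a set limit, the mean inhibition across all tested compounds plus 3 SD, cut at about 34% in these data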
HSV replic up – HSV replication enhancement; 220,000 tested, 0.005% active; maximum fold increase; HSV replication augmentation in cells, fold increase; AID 1956; in the data active = maximum fold increase above about 1.5; inconclusive = no clear call, values can overlap the other calls; tested in PC3 cells
KCC2 mod – modulators of human KCC2 chloride dependent transport | KCC2 cells, thallium flux FluoZin-2 fluorescence | AID 1456 | B-score of Tl+ flux slope (higher = more flux/activation; lower = inhibition) at 10 µM | 190,000 tested, 2.2% active;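 active = thallium flux slope and its plate-corrected score both differing from the plate sample mean at a set confidence after two filtering rounds, in either direction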;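 note: slope of fluorescence scaled to starting intensity during 10 to 20 s after thallium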
STAT1 activator – STAT1 signaling activation | activation (% of control), % at 5.5 µM | NIH 3T3 STAT1-luciferase reporter, IFN-gamma, luminescence; 100% = IFN-gamma alone, no compound | 200,000 tested, 2.6% active | AID 932;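 active = activation above the screen-wide mean activation plus 3 SD, cut at about 130% in these data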
STAT3 activator – activators of IL-6 induced STAT3 signaling; 190,000 tested, 0.91% active; activation (% of control), % at 5.6 µM; U3A cells, IL-6 STAT3-luciferase reporter, luminescence; 100% = signal with IL-6 EC80 alone;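 active = activation above the screen-wide mean of compound activation plus 3 SD, cut at about 130% in these data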
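Assay system – human STAT1-deficient U3A cells with stable STAT3-luciferase reporter · Also added – IL-6 (33 ng/mL) · Schedule – compound 1 h, then IL-6 6 h at 37 °C · Technique – reporter luminescence signal · Evaluation – % activation versus median of IL-6-stimulated wells · Benchmarks – IL-6-only wells as 100% reference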
STAT3 blocker – reduces IL-6 driven STAT3 reporter signal. U3A cells, IL-6 STAT3-luciferase reporter, luminescence; host cell line lacks STAT1. inhibition, % at 5.5 µM. 190,000 tested, 0.89% active. AID 862;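 active = inhibition above the mean inhibition across all screened compounds plus 3 SD, cut at about 44% in these data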
KCC2 secondary – confirmation of human KCC2 transport modulators | normalised thallium flux (F/F0 slope) at 10 µM | 3,700 tested, 15% active | HEK293-KCC2, thallium flux, FluoZin2 fluorescence; active compounds read high | shares compounds with KCC2 mod;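 active = thallium flux slope above the same plate's solvent-only control mean plus 3 SD; inconclusive = the two replicate wells disagree; inactive = no significant difference from solvent-only control wells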
KCC2 bumet counter – thallium flux despite bumetanide block in KCC2 cells, secondary assay 3; 3,700 tested, 49% active; shares compounds with KCC2 mod; HEK293-KCC2 + bumetanide/ouabain, thallium flux FluoZin2; active compounds read high; normalized thallium flux at 10 µM;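 active = thallium entry rate above the same plate's blocked-transporter control wells by more than 3 SD; inconclusive = the two repeat wells disagree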;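 note: raw slope of fluorescence over initial fluorescence between 10 and 20 s after thallium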
KCC2 secondary2 – KCC2 (human) modulation, second secondary assay; shares compounds with KCC2 mod; HEK293-KCC2, thallium flux FluoZin2 fluorescence; actives lie on both sides; F/F0 rise rate, 10–20 s post-thallium; normalized thallium flux at 10 µM; 3,700 tested, 23% active; AID 1715;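 active = thallium flux slope more than 3 SD above or below the plate's solvent-only control mean, mostly below; inconclusive = the two repeat wells disagreed; inactive = no significant shift from solvent-only controls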
HEK counter1 – counter-screen for KCC2 modulators: effect in parental HEK293 cells | shares compounds with KCC2 mod | thallium flux FluoZin2, ouabain; baseline-ratio fluorescence slope, 10–20 s after thallium | thallium flux rate (normalised fluorescence) at 10 µM | 3,700 tested, 46% active | AID 1716;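 active = thallium flux rate significantly above the same plate's solvent-only control wells, beyond their mean plus 3 SD; inconclusive = the two replicate wells gave conflicting results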
KCC2 retest ouab – KCC2 (human) modulation, ouabain retest; HEK293-KCC2, thallium flux FluoZin2 fluorescence; bidirectional: low = inhibitor, high = activator; shares compounds with KCC2 mod; raw Tl+ flux slope (below DMSO = inhibition, above = activation) at 10 µM; AID 1717; 3,700 tested, 48% active;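 active = thallium flux slope beyond 3 SD from same-plate DMSO control mean in most replicates, usually higher, sometimes lower; inconclusive = repeat tests gave conflicting results; inactive = no significant difference from controls in most replicates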;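 note: slope of initial-normalized fluorescence between seconds 10 and 20 after thallium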
HEK293 Tl flux2 – counter-screen for KCC2 modulators: effect in parental HEK293 cells. shares compounds with KCC2 mod. thallium flux FluoZin-2 fluorescence slope. thallium flux slope at 10 µM. 3,700 tested, 33% active. AID 1718;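 active = thallium flux slope above the same plate's solvent-control mean plus 3 SD in both duplicate wells; inconclusive = duplicate wells that disagreed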;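 note: run without ouabain in cells lacking the KCC2 cotransporter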
A number is an active result; . = inactive; ? = inconclusive; / = no result given. In the library only some 5.5% were active in any assay of this set; here they are far more common.

SMILES | STAT1 blocker | HSV replic up | KCC2 mod | STAT1 activator | STAT3 activator | STAT3 blocker | KCC2 secondary | KCC2 bumet counter | KCC2 secondary2 | HEK counter1 | KCC2 retest ouab | HEK293 Tl flux2
Cc1nn2c(-c3ccccn3)ccnc2c1Cl | . | . | . | . | . | . | / | / | / | / | / | /
O=C(COc1ccc(-c2ccccc2)cc1)N1CCN(S(=O)(=O)Cc2ccccc2)CC1 | . | . | . | . | . | . | / | / | / | / | / | /
Cc1onc(C(=O)N2CCN(Cc3ccccc3)CC2)c1[N+](=O)[O-] | . | . | -4.1 | . | . | . | . | . | ? | . | 0.019 | .
CC(=O)c1ccc(OCCOc2ccc(Cl)c3cccnc23)cc1 | . | . | . | . | . | . | / | / | / | / | / | /
c1ccc(CCc2nn3c(Cc4ccccc4)nnc3s2)cc1 | . | . | -2.7 | . | . | . | . | . | . | . | 0.018 | .
COc1ccc(Cl)cc1C(=O)NNC(=S)NC(=O)c1cc(-c2ccccc2)nc2ccccc12 | . | / | 4.8 | . | . | . | . | 0.0087 | . | 0.012 | . | .
CC(OC(=O)COc1ccccc1[N+](=O)[O-])C(=O)Nc1ccc(N2CCOCC2)cc1 (centres undefined) | . | . | . | . | . | . | / | / | / | / | / | /
CC1CCC2(CC1)C(Nc1cccc(Cl)c1)=NC(=S)N2CC#N (centres undefined) | . | . | 18.6 | . | . | . | 0.00974 | 0.0503 | 0.0553 | 0.0518 | 0.0453 | 0.0405
CC(C)CNc1oc(-c2ccc(F)cc2)nc1C#N | . | . | . | . | . | . | / | / | / | / | / | /
CCOc1ccc2c(c1)C(=O)c1cc(OCC(=O)O)ccc1-2 | / | . | / | / | / | / | / | / | / | / | / | /
O=C(NCC1CCCO1)C(c1cccs1)N(C(=O)c1ccc(-c2ccccc2)[nH]1)C1CCCC1 (centres undefined) | . | . | -5.7 | . | . | . | . | . | ? | . | 0.015 | .
Cc1ccc2nc(SCC(=O)N/N=C/c3ccco3)cc(C)c2c1 | . | . | . | . | . | . | / | / | / | / | / | /
C/C(=N\NS(=O)(=O)c1ccccc1)c1ccc2c(c1)OCCO2 | . | . | . | . | . | . | / | / | / | / | / | /
FC(F)(F)c1ccc(Cl)c(-n2c(-c3cc(C4CC4)[nH]n3)n[nH]c2=S)c1 | / | . | 4.1 | / | / | / | . | 0.016 | . | ? | ? | .
CC(C)Cn1c(SCC(=O)NC(=O)Nc2ccc3c(c2)OCCO3)nc2ccccc2c1=O | . | . | 17 | . | . | . | 0.014 | 0.044 | . | ? | 0.039 | ?
c1ccc(CCNc2nc(-c3ccncc3)cs2)cc1 | . | . | . | . | . | . | / | / | / | / | / | /
Cc1cccc2cc3c(nc12)SC(=NCC1CCCO1)N(Cc1ccco1)C3 (centres undefined) | . | . | . | . | . | . | / | / | / | / | / | /
O=C(O)c1ccccc1C(=O)c1ccc(Br)s1 | . | . | . | . | . | . | / | / | / | / | / | /
COc1ccccc1N1CCN(C(=O)Oc2ccccc2)CC1 | . | . | / | . | . | . | / | / | / | / | / | /
N#Cc1c(N)n(-c2cccc(O)c2)c2nc3ccccc3nc12 | / | . | / | / | / | / | / | / | / | / | / | /
CCOC(=O)c1ccc(S(=O)(=O)N2CCN(C(=O)c3nn(C)c(=O)c4ccccc34)CC2)cc1 | . | . | . | . | . | . | / | / | / | / | / | /
O=C(NC(=S)N1CCN(C2CCCCC2)CC1)c1ccccc1 | . | . | 35 | . | . | . | 0.033 | 0.053 | 0.047 | 0.03 | 0.038 | 0.035
CC1CCOC2(O1)C(=O)Nc1ccccc12 (centres undefined) | . | . | . | . | . | . | / | / | / | / | / | /
C/C(=N\NC(=S)Nc1ccc(C)cc1)c1cccc(N)c1 | . | . | 9.4 | . | . | . | 0.018 | 0.053 | . | 0.063 | 0.048 | 0.017
Cc1cccc(NS(=O)(=O)c2cc(C(=O)N3CCc4ccccc4C3)ccc2Cl)c1C | . | . | . | . | . | . | / | / | / | / | / | /
SMILES | STAT1 blocker | HSV replic up | KCC2 mod | STAT1 activator | STAT3 activator | STAT3 blocker | KCC2 secondary | KCC2 bumet counter | KCC2 secondary2 | HEK counter1 | KCC2 retest ouab | HEK293 Tl flux2
CCCCC(CC)CNC(=O)c1ncn[nH]1 (centres undefined) | . | . | . | . | . | . | / | / | / | / | / | /
CCCCn1c(-c2csc(CC)c2)n[nH]c1=S | . | . | 14.2 | . | . | . | 0.012 | 0.0539 | . | 0.0221 | 0.0443 | 0.0124
O=C1CC(c2cccs2)c2cc3c(cc2N1)OCO3 (centres undefined) | . | . | . | . | . | . | / | / | / | / | / | /
CC1(C)CC(=O)C(C(=O)CCCCC(=O)C2C(=O)CC(C)(C)CC2=O)C(=O)C1 | . | / | 4.4 | . | . | . | . | . | . | . | . | .
O=C(Cc1cc(=O)[nH][nH]1)N/N=C/c1cccc(Cl)c1Cl | . | . | . | . | . | . | / | / | / | / | / | /
CCC(=O)N(CCC(Cc1ccccc1)c1ccco1)Cc1ccco1 (centres undefined) | . | . | -3.9 | . | . | . | . | 0.0026 | . | 0.0046 | 0.013 | 0.0069
O=C(NC(=S)Nc1ccccc1)c1cncc(C#Cc2ccccc2)c1 | / | . | 24 | / | / | / | ? | 0.023 | . | 0.01 | 0.039 | ?
CCOC(=O)c1c(NC(=O)C2CCCN(S(=O)(=O)c3ccc(C)cc3)C2)sc2c1CCCC2 (centres undefined) | . | . | . | . | . | . | / | / | / | / | / | /
O=c1c2ccccc2[nH]c(=S)n1CCC1=CCCCC1 | . | . | 37.6 | . | . | . | ? | 0.0822 | 0.0478 | 0.032 | 0.0428 | 0.0261
Cc1cccc2sc(NNC(=O)C3COc4ccccc4O3)nc12 (centres undefined) | . | . | 10 | . | . | . | . | 0.043 | . | 0.017 | 0.035 | 0.015
Cc1onc(-c2ccccc2Cl)c1C(=O)NC(=S)Nc1ccc(C(C)(C)C)cc1 | / | . | 6.9 | / | / | / | . | 0.012 | . | 0.013 | . | 0.013
O=C(CCCCCn1c(=O)[nH]c2ccsc2c1=O)NCc1ccc2c(c1)OCO2 | . | . | . | . | . | . | / | / | / | / | / | /
COc1ccc(CNC(=O)C2CCCN2)cc1OC (centres undefined) | . | . | . | . | . | . | / | / | / | / | / | /
C=C(C)Cn1c(=S)[nH]c2ccccc2c1=O | . | . | 25.2 | . | . | . | 0.0145 | 0.0741 | . | 0.0244 | 0.0486 | 0.014
CC(c1ccc(F)cc1)n1c(-c2cccs2)n[nH]c1=S (centres undefined) | . | . | 5.19 | . | . | . | . | 0.0165 | . | 0.014 | ? | 0.0157

From PubChem
